Data on six compounds can be found in ChEMBL document CHEMBL4130447, “A Bis-benzopyrroloisoquinoline Alkaloid Incorporating a Cyclobutane Core and a Chlorophenanthroindolizidine Alkaloid with Cytotoxic Activity from Ficus fistulosa var. tengerensis” (J Nat Prod, 2017).

The test system of one assay is MCF7. The experiment in a line: Cytotoxicity against human MCF7 cells assessed as decrease in cell viability after 72 hrs by CellTiter-Glo luminescence assay. In kind it is functional, cell-based. The following applies: MCF7, 72 h. The method, boiled down: (§1)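 Breast cancer lines were maintained in RPMI 1640 with 10% FBS and pen/strep at 37 °C and 5% CO2. Cells were plated at 1000/well, allowed 24 h, then treated 72 h with agents at 1.5–100 μM (diluted in phosphate buffer from a 100 mM DMSO stock). Paclitaxel at 0.01–10 μM served as the reference. Luminescent ATP read-out was used, with IC50 computed relative to 0.1% DMSO controls.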
For orientation: Cellular ATP, detected with luciferase, serves as a proxy for viable cell number.

The test system of another assay is MDA-MB-231. The experiment in a line: Cytotoxicity against human MDA-MB-231 cells assessed as decrease in cell viability after 72 hrs by CellTiter-Glo luminescence assay. It counts as functional, cell-based. To be noted: MDA-MB-231, 72 h. In short, it runs like this: as §1
The next assay deals with MDA-MB-468. The assay is described as follows: Cytotoxicity against human MDA-MB-468 cells assessed as decrease in cell viability after 72 hrs by CellTiter-Glo luminescence assay. In kind it is functional, cell-based. The following applies: MDA-MB-468, 72 h. The method, boiled down:
as §1

The subject of the next assay is MCF-10A. The experiment in a line: Cytotoxicity against human MCF10A cells assessed as decrease in cell viability after 72 hrs by CellTiter-Glo luminescence assay. In kind it is cell-based. In short, it runs like this:
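MCF10A (non-tumorigenic breast epithelial) cells were grown with 5% horse serum, 20 ng/mL EGF, 0.5 μg/mL hydrocortisone, 10 μg/mL insulin, and pen/strep at 37 °C and 5% CO2. Cells were seeded at 1000/well for 24 h, then exposed 72 h to 1.5–100 μM test agent diluted in phosphate buffer from a 100 mM DMSO stock. Viability was read by ATP luminescence. IC50 was calculated versus 0.1% DMSO-treated cells.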

Molecules are shown by their SMILES.

As to `COc1cc2cc(CO)c3c(c2cc1OC)CC1CCCN1C3` (racemic), the IC50 in the assay on MCF7, in the assay on MDA-MB-231, with MDA-MB-468 and in the assay on MCF-10A was > 10 µM each time.
Consider `COc1cc2cc(C3C(C(C)=O)C(C(C)=O)C3c3cc4cc(OC)c(OC)cc4c4c3CN3CCCC3C4)c3c(c2cc1OC)CC1CCCN1C3` (racemic), for which the IC50 in the assay with MCF7, in the assay with MDA-MB-231, in the assay with MDA-MB-468 and with MCF-10A was > 10 µM in each case.
On to `COc1cc2c3c(c4ccc(OC)c(Cl)c4c2cc1OC)CN1CCCC1C3` (racemic), for which the IC50 (as a rule, the midpoint of a concentration-inhibition curve) in the assay on MCF7 was 0.91 µM; in the assay on MDA-MB-231, 0.48 µM; in the assay on MDA-MB-468, 0.038 µM; with MCF-10A, 10.7 µM.
For `COc1cc2cc([C@@H]3[C@H](C(C)=O)[C@@H](C(C)=O)[C@@H]3c3cc4cc(OC)c(OC)cc4c4c3CN3CCC[C@@H]3C4)c3c(c2cc1OC)C[C@@H]1CCCN1C3`, the IC50 was > 10 µM in the assay with MCF7, > 10 µM in the assay with MDA-MB-231, 7.4 µM in the assay on MDA-MB-468 and > 10 µM with MCF-10A.
As for `COc1cc2cc([C@@H]3[C@@H](C(C)=O)[C@H](C(C)=O)[C@@H]3c3cc4cc(OC)c(OC)cc4c4c3CN3CCC[C@@H]3C4)c3c(c2cc1OC)C[C@@H]1CCCN1C3`, the IC50 in the assay with MCF7, in the assay on MDA-MB-231, with MDA-MB-468 and in the assay with MCF-10A was > 10 µM throughout.
With `CC(=O)O[C@H]1C(=O)[C@@]2(C)[C@H]([C@H](OC(=O)c3ccccc3)[C@]3(O)C[C@H](OC(=O)[C@H](O)[C@@H](NC(=O)c4ccccc4)c4ccccc4)C(C)=C1C3(C)C)[C@]1(OC(C)=O)CO[C@@H]1C[C@@H]2O` [PACLITAXEL], the IC50 is 0.0088 µM in the assay on MCF7, 0.059 µM in the assay on MDA-MB-231, 0.0061 µM in the assay with MDA-MB-468 and 0.0058 µM in the assay with MCF-10A.
